Source: PMC3910017 (CPT: Pharmacometrics & Systems Pharmacology, 2014)
Where “and” joins values, the source holds several entries; their conditions need not be identical. Equal entries are not always repeated. Where two headings read alike, the source gives them in different places.

Key:
[1] = cited from earlier work
LDL-C [2] = conditions: cited from earlier work
HDL-C [3] = conditions: similar exposure-response analysis; cited from earlier work
[4] = ref J.G. Suico et al., unpublished data, cited from earlier work
LDL-C [5] = conditions: dyslipidemic patients, alone or with statins; cited from earlier work
[6] = cited from earlier work; remark: listed apart in the source
LDL-C [7] = experiment: LDL-C percent change from baseline, exposure-response; assay type: in vivo, human
Outline: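 Arms were placebo or 30, 100 or 500 mg daily monotherapy, or 100 mg with simvastatin 40 mg, atorvastatin 20 mg or rosuvastatin 10 mg, for 12 weeks. LDL-C was measured by standard enzymatic assay at weeks 2, 4, 8 and 12. Percent change from baseline was modelled with placebo, statin and test-compound Emax terms on post hoc AUC, an interaction term, and time constant K. Covariates included baseline ApoA1.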

HDL-C [8] = conditions: dyslipidemic patients, alone or with statins; cited from earlier work
[9] = assay type: in vivo, human
Metabolism = conditions: separate studies
HDL-C [10] = experiment: HDL-C percent change from baseline, exposure-response; assay type: in vivo, human; conditions: for HDL-C increase as percent of the maximal effect: from EAUC50 and estimated AUC
Outline: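 Dyslipidemic patients took placebo or 30, 100 or 500 mg daily for 12 weeks, or 100 mg plus simvastatin 40 mg, atorvastatin 20 mg or rosuvastatin 10 mg. HDL-C was measured by enzymatic assay at weeks 2, 4, 8 and 12. Percent change from baseline was fitted with placebo and statin terms plus a sigmoid Emax on each patient's post hoc steady-state AUC (EAUC50, Hill coefficient), with rate constant K.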

Protein binding = assay type: in vitro ADME; conditions: separate studies
[11] = Healthy subject studies of evacetrapib; assay type: in vivo, human; conditions: 30-mg single dose, healthy subjects; data not shown
[12] = patients in the ILLUMINATE study; cited from earlier work
[13] = phase III formulation of anacetrapib
[14] = week 16–18, 4–6 weeks after last dose, monotherapy groups

COc1cc(F)c(C(C)C)cc1-c1ccc(C(F)(F)F)cc1CN1C(=O)O[C@H](c2cc(C(F)(F)F)cc(C(F)(F)F)c2)[C@@H]1C [anacetrapib]
Increase of exposure with dose [1]: Less than dose-proportional
AUC with high-fat meal vs fasted state [1, 13]: 7.5 fold
AUC with low-fat meal vs fasted state [1, 13]: 2.2 fold
LDL-C reduction in combination with atorvastatin, kind of interaction (LDL-C [2]): pharmacologically independent
Theoretical maximal LDL-C reduction (LDL-C [2]; similar LDL-C model): 80%
Maximal effect on HDL-C (HDL-C [3]): 176%

Cc1cc(C)c2c(c1)[C@@H](N(Cc1cc(C(F)(F)F)cc(C(F)(F)F)c1)c1nnn(C)n1)CCCN2C[C@H]1CC[C@H](C(=O)O)CC1 [evacetrapib]
Half-life ([4]; healthy subject studies): ~40 h
Increase of exposure with dose ([4]; healthy subjects, 10–600 mg dose range): less than dose-proportional
Observed LDL-C decrease (LDL-C [5]): up to 36%
Safety and tolerability ([6]; administered alone or in combination with statins): safe and well tolerated
Changes in mineralocorticoid levels or increases in systolic or diastolic blood pressure ([6]; dyslipidemic patients): did not cause any significant changes
LDL-C response of evacetrapib and the statins, kind of interaction (LDL-C [7]; coadministered with atorvastatin, simvastatin or rosuvastatin): pharmacologically independent
AUC that produced half of maximum effect (EAUC50), LDL-C, population estimate (%SEE, 95% CI) (LDL-C [7]; final LDL-C model): 4,230 (3.23%, 2,450 to 7,010) h·ng/ml
Theoretical maximal mean LDL-C decrease (reduction) relative to baseline (LDL-C [7]; final LDL-C model, printed as a reduction): 44.1%
LDL-C at follow-up visit after discontinuation (LDL-C [7]; [14]): returned to levels similar to those of the placebo group
Observed HDL-C increase (HDL-C [8]): up to 129%
Increase of exposure with dose ([9]; 30–500 mg, dyslipidemic patients): less than dose-proportional
Model-predicted population CL/F lower at CGCL 50 ml/minute than at 100 ml/minute ([9]; CGCL 50 vs 100 ml/minute): 10%
Effect of dose on CL/F (covariate coefficient) ([9]; CL/F = 15.3 * (1+0.00105 * DOSE) * (1+0.00198 * (CGCL − 91.28)), DOSE in mg): 0.00105 (21.6%, 0.000726–0.00144)
CL/F, estimated population value ([9]; dose 30 mg): 13.1 L/h
CL/F, estimated population value ([9]; dose 100 mg): 17.0 L/h
CL/F, estimated population value ([9]; dose 500 mg): 25.4 L/h
Oral clearance (CL/F), population estimate (%SEE, 95% CI) ([9]; final population PK model): 15.3 (4.57%, 14.3–16.5) l/hour
Peripheral volume of distribution (V3/F), population estimate (%SEE, 95% CI) ([9]; final population PK model): 827 (18%, 600.7–1,071) l
Rate of absorption (Ka) ([9]; final population PK model, value fixed, not estimated): 0.3 hour^-1 and 0.3 (fixed) hour^-1
Vd/F ([9]; human, plasma, oral): 228 L
Metabolism (Metabolism): metabolized primarily by oxidative pathways
HDL-C increase as percent of the maximal effect (HDL-C [10]; 30 mg dose): ~ 30 % of the maximal effect
HDL-C increase as percent of the maximal effect (HDL-C [10]; 100 mg dose): ~50 % of the maximal effect
HDL-C increase as percent of the maximal effect (HDL-C [10]; 500 mg dose): ~80 % of the maximal effect
Time course constant (K) of HDL-C response, population estimate (%SEE, 95% CI) (HDL-C [10]; final HDL-C model): 0.00684 (7.43%, 0.00604–0.00791) hour^−1
AUC that produced half of maximum effect (EAUC50), HDL-C, population estimate (%SEE, 95% CI) (HDL-C [10]; final HDL-C model, at median baseline HDL 52.2 mg/dl): 5,380 (1.54%, 3,930–7,270) h·ng/ml
Maximum effect (Emax) on HDL-C, population estimate (%SEE, 95% CI) (HDL-C [10]; theoretical maximum at steady state, final HDL-C model): 177 (6.55%, 153–207) % change from baseline
HDL-C at follow-up visit after discontinuation (HDL-C [10]; [14]): returned to levels similar to those of the placebo group
Protein bound (Protein binding): > 99%
AUC0–∞ increased after a high-fat meal relative to low-fat meal [11]: 41%
AUC0–∞ reduced in the fasted state relative to low-fat meal [11]: 38%

CCOC(=O)N1c2ccc(C(F)(F)F)cc2[C@@H](N(Cc2cc(C(F)(F)F)cc(C(F)(F)F)c2)C(=O)OC)C[C@H]1CC [torcetrapib]
Adverse cardiovascular events [12]: increased adverse cardiovascular events
